Experimental data: ChEMBL document CHEMBL4825754, “Antiviral evaluation of hydroxyethylamine analogs: Inhibitors of SARS-CoV-2 main protease (3CLpro), a virtual screening and simulation approach” (Bioorg Med Chem, 2021)

Legend:
[1] = molecular target: Replicase polyprotein 1ab (Severe acute respiratory syndrome coronavirus 2) (UniProt P0DTD1); assay: Inhibition of SARS-CoV-2 3CLpro using TVLQ-AMC probe as substrate at 10 uM preincubated with enzyme for 5 mins followed by substrate addition and measured after 3 hrs for every 15 mins for 1 hr by FRET assay; conditions: time 245.0 min
Outline: (§1)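 3CLpro (0.4 µM final) preincubated 5 min at room temperature with compound in Tris-HCl pH 7.3, 1 mM EDTA. TVLQ-AMC added to 40 µM final. Fluorescence (ex 364/em 440 nm) read every 15 min for 1 h and at 3 h, in triplicate. Values normalized to the mean 3 h no-inhibitor control set as 100.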

[2] = molecular target: Replicase polyprotein 1ab (Severe acute respiratory syndrome coronavirus 2) (UniProt P0DTD1); assay: Inhibition of SARS-CoV-2 3CLpro using TVLQ-AMC probe as substrate at 50 uM preincubated with enzyme for 5 mins followed by substrate addition and measured after 3 hrs for every 15 mins for 1 hr by FRET assay; conditions: time 245.0 min; outline: as §1
SARS-CoV-2 [3] = assay: Antiviral activity against SARS-CoV-2 infected in African green monkey Vero E6 cells assessed as inhibition of viral spread cells preincubated with compound for 1 hr followed by viral infection for 1 hr and later washed with PBS followed by re-incubated with compound for 48 hrs; format: functional, organism-based, Severe acute respiratory syndrome coronavirus 2
SARS-CoV-2 [4] = assay: Antiviral activity against SARS-CoV-2 infected in African green monkey Vero E6 cells assessed as inhibition of viral entry cells preincubated with compound for 1 hr followed by viral infection for 1 hr and later washed with PBS followed by re-incubated with compound for 24 hrs; format: functional, organism-based, Severe acute respiratory syndrome coronavirus 2
Vero C1008 [5] = assay: Cytotoxicity against African green monkey Vero E6 cells assessed as reduction in cell survival at 50 uM; format: cell-based; conditions: chlorocebus sabaeus, vero c1008, 50 µM
Vero C1008 [6] = assay: Cytotoxicity against African green monkey Vero E6 cells assessed as effect on nuclei count; format: cell-based; conditions: chlorocebus sabaeus
[7] = Severe acute respiratory syndrome coronavirus 2, Vero C1008

Row | Molecule | inhibition [1] [%] | inhibition [2] [%] | IC50 (SARS-CoV-2 [3]; vero e6) [µM] | IC50 (SARS-CoV-2 [4]; vero e6) [µM] | Activity (Vero C1008 [5]) | IC50 (SARS-CoV-2 [3]; [7]) [µM] | IC50 (SARS-CoV-2 [4]; [7]) [µM] | Activity (Vero C1008 [6])
1 | IVERMECTIN [listing 1 of 2 here] | 85 | 90 | – | – | – | – | – | –
2 | IVERMECTIN [listing 2 of 2 here] | – | – | 6.02 | 2.7 | Toxic | – | – | –
3 | Cc1ccc2c(c1)C(=O)N([C@H](Cc1ccccc1)C(=O)N[C@@H](Cc1ccccc1)[C@@H](O)CN1CCN(C[C@H](O)[C@H](Cc3ccccc3)NC(=O)[C@@H](Cc3ccccc3)N3C(=O)c4ccc(C)cc4C3=O)CC1)C2=O | 5 | 12 | – | – | – | 14.7 | 10.9 | Non-Toxic
4 | CC(C)(C)OC(=O)N[C@@H](Cc1ccccc1)[C@@H](O)CN1CCC(N2CCCCC2)CC1 | 5 | 12 | – | – | – | 10.1 | 6.33 | Non-Toxic
5 | CC(C)(C)OC(=O)NC(Cc1ccccc1)C(=O)N[C@@H](Cc1ccccc1)[C@@H](O)CN1CCN(Cc2ccc(C(F)(F)F)cc2)CC1 (some centres undefined) | 5 | 12 | – | – | – | 12.5 | – | Non-Toxic
